{"source": "ChEMBL document CHEMBL1125251", "about": "“4'-Hydroxy-3-methoxyflavones with potent antipicornavirus activity” (J Med Chem, 1991)", "key": {"Human rhinovirus sp. [1]": {"test_system": "Human rhinovirus sp.", "experiment": "Antirhinovirus activity against rhinovirus serotype 2 which were grown on Ohio HeLa cells", "type": "functional"}, "Rattus norvegicus [2]": {"organism": "Rattus norvegicus", "experiment": "Mutagenicity evaluated by calculating number of revertants using Salmonella Typhimurium strain TA 100 (2.5 mg/plate) without S9 mix from rat liver", "type": "functional", "outline": "(§1)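 Ames plate incorporation assay with Salmonella typhimurium TA 98 or TA 100, with or without rat liver S9 (20 µL S9 per plate). S9 came from male Wistar rats induced with phenobarbital (0.1% in drinking water) plus β-naphthoflavone (80 mg/kg ip on day 5 in corn oil), fasted 24 h and killed on day 7. Revertants per plate counted on duplicate plates per dose.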"}, "Rattus norvegicus [3]": {"organism": "Rattus norvegicus", "experiment": "Mutagenicity evaluated by calculating number of revertants using Salmonella Typhimurium strain TA 100 (2.5 mg/plate) with S9 mix from rat liver", "type": "functional", "outline": "as §1"}, "Rattus norvegicus [4]": {"organism": "Rattus norvegicus", "experiment": "Mutagenicity evaluated by calculating number of revertants using Salmonella Typhimurium strain TA 100 (0.25 mg/plate) with S9 mix from rat liver", "type": "functional", "outline": "as §1"}, "Enterovirus C [5]": {"test_system": "Enterovirus C", "experiment": "Minimum drug concentration at which 99% of the polio virus is inhibited", "type": "functional", "outline": "(§2)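 Poliovirus type 1 Brunhilde 1A/S3 in Vero monolayers. Serial 10-fold virus dilutions adsorbed 1 h at 37 °C, then serial 2-fold compound dilutions were added. Incubated at 37 °C and scored for CPE by light microscopy, with a 3-day readout. Titer reduction is control/treated TCD50/mL. ED99 is the minimum concentration inhibiting 99% of virus. Virus, cell and compound controls were included.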"}, "Human rhinovirus sp. [6]": {"test_system": "Human rhinovirus sp.", "experiment": "Antirhinovirus activity against rhinovirus serotype 39 which were grown on Ohio HeLa cells", "type": "functional"}, "Human rhinovirus sp. [7]": {"test_system": "Human rhinovirus sp.", "experiment": "Antirhinovirus activity against rhinovirus serotype 41 which were grown on Ohio HeLa cells", "type": "functional"}, "Human rhinovirus sp. [8]": {"test_system": "Human rhinovirus sp.", "experiment": "Antirhinovirus activity against rhinovirus serotype 9 which were grown on Ohio HeLa cells", "type": "functional"}, "[9]": {"experiment": "Cytotoxic dose at which 50% growth of normal cells is inhibited", "type": "cell-based", "conditions": "chlorocebus sabaeus, Vero cells; read-out: CyD50", "outline": "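Cell-growth cytotoxicity in Vero cells or human skin fibroblasts. Serial 2-fold dilutions in M-199 with 6% newborn calf serum were added in quadruplicate to 10⁶ cells and held 6 days at 37 °C. Cells were trypsinized, counted and reseeded with compound, repeated five times. Generation time was calculated per concentration. CyD50 = lowest concentration at least doubling generation time versus untreated cells.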"}, "Human rhinovirus sp. [10]": {"test_system": "Human rhinovirus sp.", "experiment": "Antirhinovirus activity against rhinovirus serotype 29 which were grown on Ohio HeLa cells", "type": "functional"}, "Enterovirus C [11]": {"test_system": "Enterovirus C", "experiment": "Maximal non-toxic dose (MNTD) that shows antiviral activity.", "type": "functional", "outline": "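End-point titration. Poliovirus type 1 Brunhilde was run in Vero cells at 37 °C with a 3-day read. Rhinovirus 15 was run in human skin fibroblasts at 33 °C with a 7-day read. Monolayers got serial 10-fold virus dilutions and adsorbed 1 h at 37 °C, then serial 2-fold compound dilutions (DMSO stock in maintenance medium). CPE was read by light microscopy. RF = control titer (TCD50/mL) / titer at maximal nontoxic dose.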"}, "[12]": {"experiment": "Therapeutic Index measured as the ratio of CyD50 (rhino) / ED99 (rhino) values.", "conditions": "read-out: Therapeutic index 99", "outline": "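TI99 = CyD50/ED99 for rhinovirus 15. ED99 came from end-point titration in human skin fibroblasts at 33 °C over 7 days. CyD50 came from fibroblast growth: 10⁶ cells were given serial 2-fold compound dilutions in quadruplicate for 6 days at 37 °C, then counted and reseeded, repeated five times. Generation time was calculated per concentration.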"}, "[13]": {"experiment": "Therapeutic Index measured as the ratio of CyD50(polio) / ED99(polio) values", "type": "organism-based", "conditions": "enterovirus c; read-out: Therapeutic index 99", "outline": "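TI99 = CyD50/ED99 for poliovirus. ED99 came from end-point titration in Vero cells at 37 °C over 3 days. CyD50 came from Vero cell growth: 10⁶ cells were given serial 2-fold compound dilutions in quadruplicate for 6 days at 37 °C, then trypsinized, counted and reseeded, repeated five times. Generation time was calculated per concentration.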"}, "Rattus norvegicus [14]": {"organism": "Rattus norvegicus", "experiment": "Compound was evaluated for the mutagenicity by calculating number of revertants using Salmonella Typhimurium strain TA 98 (0.25 mg/plate) with S9 mix from rat liver", "type": "functional", "outline": "as §1"}, "Human rhinovirus sp. [15]": {"test_system": "Human rhinovirus sp.", "experiment": "Antirhinovirus activity against rhinovirus serotype 14 which were grown on Ohio HeLa cells", "type": "functional"}, "Human rhinovirus sp. [16]": {"test_system": "Human rhinovirus sp.", "experiment": "Antirhinovirus activity against rhinovirus serotype 59 which were grown on Ohio HeLa cells", "type": "functional"}, "Human rhinovirus sp. [17]": {"test_system": "Human rhinovirus sp.", "experiment": "Minimum drug concentration at which 99% of the rhino virus is inhibited.", "type": "functional", "outline": "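End-point titration with rhinovirus type 15 on human skin fibroblast monolayers. Cells were infected with serial 10-fold virus dilutions and allowed 1 h adsorption at 37 °C. Serial 2-fold compound dilutions were then added and plates incubated at 33 °C. CPE was read daily by light microscopy for at least 1 week, titres as TCD50/mL. ED99 = minimum concentration inhibiting 99% of virus.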"}, "Human rhinovirus sp. [18]": {"test_system": "Human rhinovirus sp.", "experiment": "Antirhinovirus activity against rhinovirus serotype 89 which were grown on Ohio HeLa cells", "type": "functional"}, "Rattus norvegicus [19]": {"organism": "Rattus norvegicus", "experiment": "Mutagenicity evaluated by calculating number of revertants using Salmonella Typhimurium strain TA 98 (0.25 mg/plate) without S9 mix from rat liver", "type": "functional", "outline": "(§3)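 Ames plate incorporation assay with Salmonella typhimurium TA98 or TA100, without S9, at 0.25 mg/plate. Revertants per plate were counted on duplicate plates per dose. Quercetin was the standard mutagen.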"}, "Human rhinovirus sp. [20]": {"test_system": "Human rhinovirus sp.", "experiment": "Cytotoxic dose at which 50% growth of normal cells is inhibited against rhino virus infection.", "type": "functional", "outline": "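Human skin fibroblasts, 10⁶ cells per flask, given serial 2-fold dilutions in quadruplicate in M-199 with 6% newborn calf serum and held 6 days at 37 °C. Cells were trypsinized, counted in a chamber and reseeded with compound over five repeat cycles. CyD50 = lowest concentration at least doubling cell generation time relative to untreated control.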"}, "Enterovirus C [21]": {"test_system": "Enterovirus C", "experiment": "The ratio of the poliovirus viral titer of the virus control (reduction factor) to the viral titer in the presence of the maximal non-toxic dose (RF MNTD)", "type": "functional", "outline": "as §2"}, "Enterovirus C [22]": {"test_system": "Enterovirus C", "experiment": "Minimal dose which produces titer reduction at 10 ug/mL (mD RF10e3)", "type": "functional"}, "Rattus norvegicus [23]": {"organism": "Rattus norvegicus", "experiment": "Mutagenicity evaluated by calculating number of revertants using Salmonella Typhimurium strain TA 98 (2.5 mg/plate) without S9 mix from rat liver according to the plate incorporation assay.", "type": "functional", "outline": "as §1"}, "Rattus norvegicus [24]": {"organism": "Rattus norvegicus", "experiment": "Mutagenicity evaluated by calculating number of revertants using Salmonella Typhimurium strain TA 100 (0.25 mg/plate) without S9 mix from rat liver according to the plate incorporation assay.", "type": "functional", "outline": "as §3"}, "Human rhinovirus sp. [25]": {"test_system": "Human rhinovirus sp.", "experiment": "Antirhinovirus activity against rhinovirus serotype 63 which were grown on Ohio HeLa cells", "type": "functional"}, "Human rhinovirus sp. [26]": {"test_system": "Human rhinovirus sp.", "experiment": "Antirhinovirus activity against rhinovirus serotype 15 which were grown on Ohio HeLa cells", "type": "functional"}, "Human rhinovirus sp. [27]": {"test_system": "Human rhinovirus sp.", "experiment": "Antirhinovirus activity against rhinovirus serotype 85 which were grown on Ohio HeLa cells", "type": "functional"}, "Rattus norvegicus [28]": {"organism": "Rattus norvegicus", "experiment": "Compound was evaluated for the mutagenicity by calculating number of revertants using Salmonella Typhimurium strain TA 98 (2.5 mg/plate) with S9 mix from rat liver", "type": "functional", "outline": "as §1"}}, "data": [{"compound": "COc1c(-c2ccc(O)cc2)oc2cc(O)c(C)c(C)c2c1=O", "values": [{"measurement": "MIC50", "setting": "Human rhinovirus sp. [1]", "value": 0.044, "unit": "µg/mL"}, {"measurement": "Revertants/plate", "setting": "Rattus norvegicus [2]", "value": 85}, {"measurement": "Revertants/plate", "setting": "Rattus norvegicus [3]", "value": 94}, {"measurement": "Revertants/plate", "setting": "Rattus norvegicus [4]", "value": 103}, {"measurement": "ED99", "setting": "Enterovirus C [5]", "value": 0.1, "unit": "µg/mL"}, {"measurement": "MIC50", "setting": "Human rhinovirus sp. [6]", "value": 0.088, "unit": "µg/mL"}, {"measurement": "MIC50", "setting": "Human rhinovirus sp. [7]", "value": 0.088, "unit": "µg/mL"}, {"measurement": "MIC50", "setting": "Human rhinovirus sp. [8]", "value": 0.156, "unit": "µg/mL"}, {"measurement": "CC50", "setting": "[9]", "value": "> 100", "unit": "µg/mL"}, {"measurement": "MIC50", "setting": "Human rhinovirus sp. [10]", "value": 0.078, "unit": "µg/mL"}, {"measurement": "Max non-toxic dose", "setting": "Enterovirus C [11]", "value": ">100", "unit": "µg/mL"}, {"measurement": "selectivity ratio", "setting": "[12]", "value": "> 200"}, {"measurement": "selectivity ratio", "setting": "[13]", "value": "> 1000"}, {"measurement": "Revertants/plate", "setting": "Rattus norvegicus [14]", "value": 20}, {"measurement": "MIC50", "setting": "Human rhinovirus sp. [15]", "value": 0.072, "unit": "µg/mL"}, {"measurement": "MIC50", "setting": "Human rhinovirus sp. [16]", "value": 0.016, "unit": "µg/mL"}, {"measurement": "ED99", "setting": "Human rhinovirus sp. [17]", "value": 0.5, "unit": "µg/mL"}, {"measurement": "MIC50", "setting": "Human rhinovirus sp. [18]", "value": 0.5, "unit": "µg/mL"}, {"measurement": "Revertants/plate", "setting": "Rattus norvegicus [19]", "value": 12}, {"measurement": "CyD50", "setting": "Human rhinovirus sp. [20]", "value": 100, "unit": "µg/mL"}, {"measurement": "Reduction factor", "setting": "Enterovirus C [21]", "value": 1000000}, {"measurement": "Minimal dose", "setting": "Enterovirus C [22]", "value": "<2.5", "unit": "µg/mL"}, {"measurement": "Revertants/plate", "setting": "Rattus norvegicus [23]", "value": 10}, {"measurement": "Revertants/plate", "setting": "Rattus norvegicus [24]", "value": 110}, {"measurement": "MIC50", "setting": "Human rhinovirus sp. [25]", "value": 0.074, "unit": "µg/mL"}, {"measurement": "MIC50", "setting": "Human rhinovirus sp. [26]", "value": 0.088, "unit": "µg/mL"}, {"measurement": "MIC50", "setting": "Human rhinovirus sp. [27]", "value": 0.076, "unit": "µg/mL"}, {"measurement": "Revertants/plate", "setting": "Rattus norvegicus [28]", "value": 9}]}]}
